Experimental data taken from the array DNA melting data of Ke et al. (doi:10.1101/2024.01.08.574731).

Key:
[1] = folding enthalpy; higher = less favourable; fluorescence melt of hairpins on a sequencing array, two-state fit; conditions: sodium 0.088 M
Procedure, shortened: (§1)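 In 50 mM Na-HEPES pH 8.0 containing 25 mM NaCl, hairpins from the library on a sequenced MiSeq flow cell were imaged for Cy3 fluorescence at 2.5 °C steps up to 60 °C, with Cy3 and quencher oligos annealed. After normalisation to pre-quench Cy3 and to control constructs, two-state fits with bootstrapping gave melting temperature and folding enthalpy. Four replicates were combined by inverse-variance weighting, and fitted temperatures were shifted up by 9.35 °C to match UV melts.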

[2] = melting temperature; fluorescence melt of hairpins on a sequencing array, two-state fit, raised by 9.35 °C to match UV melts; conditions: sodium 0.088 M
Procedure, shortened: as §1

Sequence | folding enthalpy [1] | Tm [2]
GATCAAGGGTTGATC ((((((...)))))) | -24 kcal/mol | 40.3 °C
GATCAAGTAATTGATC ((((((....)))))) | -32.1 kcal/mol | 50 °C
GATCAAGTATTGATC ((((((...)))))) | -43.4 kcal/mol | 51.8 °C
GATCAAGTGGTTGATC ((((((....)))))) | -27.6 kcal/mol | 41.9 °C
GATCAAGTTTTTGATC ((((((....)))))) | -36 kcal/mol | 45.5 °C
GATCAATCAGTTGATC ((((((....)))))) | -29.6 kcal/mol | 44.4 °C
GATCAATCATTTGATC ((((((....)))))) | -37.3 kcal/mol | 45.5 °C
GATCAATCCTTGATC ((((((...)))))) | -28.7 kcal/mol | 44 °C
GATCAATCGTTTGATC ((((((....)))))) | -33.8 kcal/mol | 45.7 °C
GATCAATCTATTGATC ((((((....)))))) | -43.2 kcal/mol | 49.8 °C
GATCAATCTGTTGATC ((((((....)))))) | -35.1 kcal/mol | 45.6 °C
GATCAATGACTTGATC ((((((....)))))) | -29.1 kcal/mol | 39.7 °C
GATCAATGCCTTGATC ((((((....)))))) | -26.2 kcal/mol | 45.3 °C
GATCAATGGGTTGATC ((((((....)))))) | -35.5 kcal/mol | 48.3 °C
GATCAATTCCTTGATC ((((((....)))))) | -35.3 kcal/mol | 45.4 °C
GATCAATTTGTTGATC ((((((....)))))) | -35.6 kcal/mol | 47.3 °C
GATCACAACCGTGATC ((((((....)))))) | -39.2 kcal/mol | 57.2 °C
GATCACAATGTGATC ((((((...)))))) | -36.8 kcal/mol | 55.6 °C
GATCACAATTGTGATC ((((((....)))))) | -41.6 kcal/mol | 56.1 °C
GATCACACTAGTGATC ((((((....)))))) | -43.4 kcal/mol | 58.8 °C
GATCACAGACGTGATC ((((((....)))))) | -37 kcal/mol | 57 °C
GATCACAGATGTGATC ((((((....)))))) | -37.8 kcal/mol | 56.8 °C
GATCACAGCGTGATC ((((((...)))))) | -42 kcal/mol | 61.9 °C
GATCACAGGCGTGATC ((((((....)))))) | -36 kcal/mol | 57.3 °C

Sequence | folding enthalpy [1] | Tm [2]
GATCACAGGTGTGATC ((((((....)))))) | -36.4 kcal/mol | 59.9 °C
GATCACAGTGGTGATC ((((((....)))))) | -50 kcal/mol | 56.5 °C
GATCACATATGTGATC ((((((....)))))) | -41.9 kcal/mol | 58.9 °C
GATCACATCAGTGATC ((((((....)))))) | -42.1 kcal/mol | 58.4 °C
GATCACATCCGTGATC ((((((....)))))) | -46 kcal/mol | 56.6 °C
GATCACATTGTGATC ((((((...)))))) | -33.7 kcal/mol | 57.9 °C
GATCACCAACGTGATC ((((((....)))))) | -41.6 kcal/mol | 53.8 °C
GATCACCAAGGTGATC ((((((....)))))) | -43.3 kcal/mol | 60 °C
GATCACCACAGTGATC ((((((....)))))) | -40.4 kcal/mol | 57.4 °C
GATCACCATCGTGATC ((((((....)))))) | -31.8 kcal/mol | 54.5 °C
GATCACCATTGTGATC ((((((....)))))) | -39.2 kcal/mol | 56.3 °C
GATCACCCAGGTGATC ((((((....)))))) | -35.7 kcal/mol | 61.6 °C
GATCACCCTGTGATC ((((((...)))))) | -42.3 kcal/mol | 59.3 °C
GATCACCGAAAGGTATC (((.(((....)))))) | -15.8 kcal/mol | 34.1 °C
GATCACCGAAAGGTCATC (((.(((....))).))) | -16.8 kcal/mol | 32.5 °C
GATCACCGACGTGATC ((((((....)))))) | -32.5 kcal/mol | 54.5 °C
GATCACCGAGTGATC ((((((...)))))) | -34.9 kcal/mol | 55.4 °C
GATCACCGCGGTGATC ((((((....)))))) | -44.1 kcal/mol | 67.2 °C
GATCACCGCTGTGATC ((((((....)))))) | -36.3 kcal/mol | 57 °C
GATCACCGTTGTGATC ((((((....)))))) | -39.8 kcal/mol | 55.4 °C
GATCACCTATGTGATC ((((((....)))))) | -40.1 kcal/mol | 57.1 °C
GATCACGAAAGTGCAATC ((((((....)))..))) | -10 kcal/mol | 28.1 °C
GATCACGAAAGTGCGATC ((((((....)))..))) | -16.3 kcal/mol | 29.5 °C
GATCACGAAAGTGTGATC ((((((....)))..))) | -27 kcal/mol | 47.9 °C

Sequence | folding enthalpy [1] | Tm [2]
GATCACGAGAGTGATC ((((((....)))))) | -28.4 kcal/mol | 67.8 °C
GATCACGAGGGTGATC ((((((....)))))) | -38.1 kcal/mol | 54.6 °C
GATCACGCCTGTGATC ((((((....)))))) | -49.5 kcal/mol | 59.4 °C
GATCACGCGCGTGATC ((((((....)))))) | -62 kcal/mol | 62.7 °C
GATCACGGGAGTGATC ((((((....)))))) | -37.6 kcal/mol | 68.5 °C
GATCACGGTGTGATC ((((((...)))))) | -30.5 kcal/mol | 61.3 °C
GATCACGGTTGTGATC ((((((....)))))) | -31.2 kcal/mol | 61 °C
GATCACGTAGGTGATC ((((((....)))))) | -39 kcal/mol | 63.9 °C
GATCACGTATGTGATC ((((((....)))))) | -38.5 kcal/mol | 68.2 °C
GATCACGTCGTGATC ((((((...)))))) | -40.5 kcal/mol | 61.1 °C
GATCACGTGGTGATC ((((((...)))))) | -46.3 kcal/mol | 56.5 °C
GATCACGTTGGTGATC ((((((....)))))) | -37 kcal/mol | 58.2 °C
GATCACGTTGTGATC ((((((...)))))) | -38.1 kcal/mol | 60.1 °C
GATCACTAAAGTGATC ((((((....)))))) | -38.6 kcal/mol | 54.5 °C
GATCACTACGTGATC ((((((...)))))) | -39.7 kcal/mol | 61.7 °C
GATCACTAGGGTGATC ((((((....)))))) | -41.7 kcal/mol | 57.3 °C
GATCACTATGGTGATC ((((((....)))))) | -41.5 kcal/mol | 59 °C
GATCACTATTGTGATC ((((((....)))))) | -37.8 kcal/mol | 58.3 °C
GATCACTCCGGTGATC ((((((....)))))) | -37.8 kcal/mol | 56.9 °C
GATCACTCGAGTGATC ((((((....)))))) | -39.9 kcal/mol | 59.4 °C
GATCACTCGGGTGATC ((((((....)))))) | -37.4 kcal/mol | 57.6 °C
GATCACTCGGTGATC ((((((...)))))) | -37.8 kcal/mol | 58.9 °C
GATCACTGCTGTGATC ((((((....)))))) | -38.2 kcal/mol | 57.1 °C
GATCACTGGCGTGATC ((((((....)))))) | -41.4 kcal/mol | 55.2 °C

Sequence | folding enthalpy [1] | Tm [2]
GATCACTTAAGTGATC ((((((....)))))) | -38 kcal/mol | 59.3 °C
GATCACTTCGTGATC ((((((...)))))) | -46.6 kcal/mol | 58.9 °C
GATCACTTCTGTGATC ((((((....)))))) | -38.4 kcal/mol | 58.9 °C
GATCAGAAAACTGATC ((((((....)))))) | -29.2 kcal/mol | 43.6 °C
GATCAGAACACTGATC ((((((....)))))) | -32.1 kcal/mol | 48.5 °C
GATCAGAACGCTGATC ((((((....)))))) | -29.5 kcal/mol | 47.3 °C
GATCAGAAGCCTGATC ((((((....)))))) | -31.7 kcal/mol | 47.1 °C
GATCAGAATACTGATC ((((((....)))))) | -39.2 kcal/mol | 47.4 °C
GATCAGAATTCTGATC ((((((....)))))) | -43.5 kcal/mol | 50.4 °C
GATCAGACAACTGATC ((((((....)))))) | -32.3 kcal/mol | 45.9 °C
GATCAGACACCTGATC ((((((....)))))) | -34.1 kcal/mol | 47.1 °C
GATCAGACGACTGATC ((((((....)))))) | -39.2 kcal/mol | 47.5 °C
GATCAGACTACTGATC ((((((....)))))) | -33 kcal/mol | 49.1 °C
GATCAGAGAGCTGATC ((((((....)))))) | -31 kcal/mol | 46.2 °C
GATCAGAGCACTGATC ((((((....)))))) | -36.5 kcal/mol | 49.3 °C
GATCAGAGTTCTGATC ((((((....)))))) | -36.6 kcal/mol | 50.5 °C
GATCAGATGACTGATC ((((((....)))))) | -35.3 kcal/mol | 47.8 °C
GATCAGATGTCTGATC ((((((....)))))) | -41.8 kcal/mol | 49.7 °C
GATCAGATTTCTGATC ((((((....)))))) | -41 kcal/mol | 52.9 °C
GATCAGCACACTGATC ((((((....)))))) | -32.3 kcal/mol | 53.4 °C
GATCAGCACTCTGATC ((((((....)))))) | -30.8 kcal/mol | 49.9 °C
GATCAGCAGTCTGATC ((((((....)))))) | -34.4 kcal/mol | 48.8 °C
GATCAGCCACCTGATC ((((((....)))))) | -33.8 kcal/mol | 49.6 °C
GATCAGCCCCCTGATC ((((((....)))))) | -36.2 kcal/mol | 48.2 °C
